Entries after “also recorded” stand apart in the source; their conditions may differ.
Assays:
UGT1A8 = conditions: cited from earlier work
[1] = Phase I dose escalation: dose limiting toxicities, MTD and CTCAE 3.0 toxicities; type: in vivo, human
Outline: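 Adults (>18 y) had refractory solid tumors, ECOG ≤2 and adequate marrow, hepatic and renal function. Test compound in 5% dextrose (0.05–0.5 mg/mL) was given as a 1-h IV infusion daily × 5 every 21 days, within 4 h of reconstitution. Premedication was oral dexamethasone, ondansetron, loratadine, famotidine and diphenhydramine. […] DLTs were assessed in cycle 1 by CTCAE v3.0. MTD was the level below that giving DLT in ≥2 patients.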

[2] = CTCAE related toxicities, Blood/bone marrow
[3] = CTCAE related toxicities, Cardiac general
[4] = CTCAE related toxicities, Constitutional symptoms
[5] = CTCAE related toxicities, Dermatology/skin
[6] = CTCAE related toxicities, Gastrointestinal
[7] = CTCAE related toxicities, Hemorrhage/bleeding
[8] = CTCAE related toxicities, Infection
[9] = CTCAE related toxicities, Metabolic/laboratory
[10] = CTCAE related toxicities, Musculoskeletal
[11] = CTCAE related toxicities, Neurology
[12] = CTCAE related toxicities, Pulmonary

CC[C@@]1(O)C(=O)OCc2c1cc1n(c2=O)Cc2c-1nc1ccc(O)cc1c2[Si](C)(C)C(C)(C)C [AR-67, 7-t-butyldimethylsilyl-10-hydroxycamptothecin]
metabolism by UGT1A8 (UGT1A8): extensively metabolized
Common Grade 3 and 4 toxicities: anemia ([1]; 26 patients, all dosage levels): 11.5%
Common Grade 3 and 4 toxicities: fatigue ([1]; 26 patients, all dosage levels): 15.4%
Common Grade 3 and 4 toxicities: leukopenia (leukocytopenia) ([1]; 26 patients, all dosage levels): 23%
Common Grade 3 and 4 toxicities: neutropenia ([1]; 26 patients, all dosage levels): 11.5%
Common Grade 3 and 4 toxicities: thrombocytopenia ([1]; 26 patients, all dosage levels): 15.4%
Diarrhea ([1]; 26 patients, all dosage levels): No diarrhea; also recorded: none of the patients experienced
Infusion related allergic (hypersensitivity) reactions ([1]; 26 patients, premedicated, cremophor-ethanol formulation): none of the patients experienced; also recorded: no patients exhibited hypersensitivity reactions
Hemoglobin, Grade 1 [1, 2]: 8
Hemoglobin, Grade 2 [1, 2]: 12
Hemoglobin, Grade 3 [1, 2]: 6
Hemoglobin, Grade 4 [1, 2]: 0
Hemoglobin, Total [1, 2]: 26
Leukocytes (total WBC), Grade 1 [1, 2]: 18
Leukocytes (total WBC), Grade 2 [1, 2]: 15
Leukocytes (total WBC), Grade 3 [1, 2]: 8
Leukocytes (total WBC), Grade 4 [1, 2]: 0
Leukocytes (total WBC), Total [1, 2]: 41
Monocytopenia, Grade 1 [1, 2]: 0
Monocytopenia, Grade 2 [1, 2]: 0
Monocytopenia, Grade 3 [1, 2]: 0
Monocytopenia, Grade 4 [1, 2]: 1
Monocytopenia, Total [1, 2]: 1
Neutrophils/granulocytes (ANC/AGC), Grade 1 [1, 2]: 3
Neutrophils/granulocytes (ANC/AGC), Grade 2 [1, 2]: 10
Neutrophils/granulocytes (ANC/AGC), Grade 3 [1, 2]: 5
Neutrophils/granulocytes (ANC/AGC), Grade 4 [1, 2]: 1
Neutrophils/granulocytes (ANC/AGC), Total [1, 2]: 19
Platelets, Grade 2 [1, 2]: 8
Platelets, Grade 3 [1, 2]: 9
Hypotension, Grade 1 [1, 3]: 0
Hypotension, Grade 2 [1, 3]: 1
Hypotension, Grade 3 [1, 3]: 0
Hypotension, Grade 4 [1, 3]: 0
Hypotension, Total [1, 3]: 1
Fatigue (asthenia, lethargy, malaise), Grade 1 [1, 4]: 4
Fatigue (asthenia, lethargy, malaise), Grade 3 [1, 4]: 8
Fatigue (asthenia, lethargy, malaise), Grade 4 [1, 4]: 0
Fatigue (asthenia, lethargy, malaise), Total [1, 4]: 26
Fever (in the absence of neutropenia), Grade 1 [1, 4]: 0
Fever (in the absence of neutropenia), Grade 2 [1, 4]: 1
Fever (in the absence of neutropenia), Grade 3 [1, 4]: 0
Fever (in the absence of neutropenia), Grade 4 [1, 4]: 0
Fever (in the absence of neutropenia), Total [1, 4]: 1
Insomnia, Grade 1 [1, 4]: 2
Insomnia, Grade 2 [1, 4]: 5
Insomnia, Grade 3 [1, 4]: 0
Insomnia, Grade 4 [1, 4]: 0
Insomnia, Total [1, 4]: 7
Weight loss, Grade 1 [1, 4]: 2
Weight loss, Grade 2 [1, 4]: 0
Weight loss, Grade 3 [1, 4]: 0
Weight loss, Grade 4 [1, 4]: 0
Weight loss, Total [1, 4]: 2
Nail changes, Grade 1 [1, 5]: 1
Nail changes, Grade 2 [1, 5]: 0
Nail changes, Grade 3 [1, 5]: 0
Nail changes, Grade 4 [1, 5]: 0
Nail changes, Total [1, 5]: 1
Pruritus/itching/Dry skin/Flushing, Grade 2 [1, 5]: 0
Pruritus/itching/Dry skin/Flushing, Grade 3 [1, 5]: 0
Pruritus/itching/Dry skin/Flushing, Grade 4 [1, 5]: 0
Pruritus/itching/Dry skin/Flushing, Total [1, 5]: 7
Rash/desquamation, Grade 1 [1, 5]: 2
Rash/desquamation, Grade 2 [1, 5]: 1
Rash/desquamation, Grade 3 [1, 5]: 0
Rash/desquamation, Grade 4 [1, 5]: 0
Rash/desquamation, Total [1, 5]: 3
Anorexia/Taste Alteration, Grade 1 [1, 6]: 4
Anorexia/Taste Alteration, Grade 3 [1, 6]: 1
Anorexia/Taste Alteration, Grade 4 [1, 6]: 0
Anorexia/Taste Alteration, Total [1, 6]: 12
Constipation/Dehydration, Grade 1 [1, 6]: 6
Constipation/Dehydration, Grade 2 [1, 6]: 8
Constipation/Dehydration, Grade 3 [1, 6]: 0
Constipation/Dehydration, Grade 4 [1, 6]: 0
Mucositis/stomatitis, Grade 1 [1, 6]: 2
Mucositis/stomatitis, Grade 2 [1, 6]: 0
Mucositis/stomatitis, Grade 3 [1, 6]: 0
Mucositis/stomatitis, Grade 4 [1, 6]: 0
Mucositis/stomatitis, Total [1, 6]: 2
Nausea, Grade 2 [1, 6]: 0
Nausea, Grade 3 [1, 6]: 0
Nausea, Grade 4 [1, 6]: 0
Hemorrhage, GI - Duodenum, Grade 1 [1, 7]: 0
Hemorrhage, GI - Duodenum, Grade 2 [1, 7]: 0
Hemorrhage, GI - Duodenum, Grade 3 [1, 7]: 1
Hemorrhage, GI - Duodenum, Grade 4 [1, 7]: 0
Hemorrhage, GI - Duodenum, Total [1, 7]: 1
Febrile neutropenia, Grade 1 [1, 8]: 0
Febrile neutropenia, Grade 2 [1, 8]: 0
Febrile neutropenia, Grade 3 [1, 8]: 1
Febrile neutropenia, Grade 4 [1, 8]: 2
Febrile neutropenia, Total [1, 8]: 3
Infection - ANC grade 0–2, Grade 1 [1, 8]: 3
Infection - ANC grade 0–2, Grade 2 [1, 8]: 4
Infection - ANC grade 0–2, Grade 3 [1, 8]: 0
Infection - ANC grade 0–2, Grade 4 [1, 8]: 2
Infection - ANC grade 0–2, Total [1, 8]: 9
Infection with unknown ANC, Grade 1 [1, 8]: 2
Infection with unknown ANC, Grade 2 [1, 8]: 1
Infection with unknown ANC, Grade 3 [1, 8]: 0
Infection with unknown ANC, Grade 4 [1, 8]: 0
Infection with unknown ANC, Total [1, 8]: 3
ALT, SGPT, Alkaline Phosphatase, Grade 1 [1, 9]: 8
ALT, SGPT, Alkaline Phosphatase, Grade 2 [1, 9]: 0
ALT, SGPT, Alkaline Phosphatase, Grade 3 [1, 9]: 0
ALT, SGPT, Alkaline Phosphatase, Grade 4 [1, 9]: 0
ALT, SGPT, Alkaline Phosphatase, Total [1, 9]: 8
Electrolyte abnormalities, Grade 1 [1, 9]: 8
Electrolyte abnormalities, Grade 2 [1, 9]: 0
Electrolyte abnormalities, Grade 3 [1, 9]: 0
Electrolyte abnormalities, Grade 4 [1, 9]: 0
Electrolyte abnormalities, Total [1, 9]: 8
Extremity-lower (gait/walking), Grade 1 [1, 10]: 1
Extremity-lower (gait/walking), Grade 2 [1, 10]: 0
Extremity-lower (gait/walking), Grade 3 [1, 10]: 0
Extremity-lower (gait/walking), Grade 4 [1, 10]: 0
Extremity-lower (gait/walking), Total [1, 10]: 1
Muscle weakness – Lower extremity, Grade 1 [1, 10]: 0
Muscle weakness – Lower extremity, Grade 2 [1, 10]: 3
Muscle weakness – Lower extremity, Grade 3 [1, 10]: 1
Muscle weakness – Lower extremity, Grade 4 [1, 10]: 0
Muscle weakness – Lower extremity, Total [1, 10]: 4
Dizziness, Grade 1 [1, 11]: 0
Dizziness, Grade 2 [1, 11]: 1
Dizziness, Grade 3 [1, 11]: 0
Dizziness, Grade 4 [1, 11]: 0
Dizziness, Total [1, 11]: 1
Neuropathy: sensory, Grade 1 [1, 11]: 1
Neuropathy: sensory, Grade 2 [1, 11]: 0
Neuropathy: sensory, Grade 3 [1, 11]: 0
Neuropathy: sensory, Grade 4 [1, 11]: 0
Neuropathy: sensory, Total [1, 11]: 1
Dyspnea, Grade 1 [1, 12]: 1
Dyspnea, Grade 2 [1, 12]: 0
Dyspnea, Grade 3 [1, 12]: 0
Dyspnea, Grade 4 [1, 12]: 0
Dyspnea, Total [1, 12]: 1
Hiccoughs (hiccups, singultus), Grade 1 [1, 12]: 2
Hiccoughs (hiccups, singultus), Grade 2 [1, 12]: 1
Hiccoughs (hiccups, singultus), Grade 3 [1, 12]: 0
Hiccoughs (hiccups, singultus), Grade 4 [1, 12]: 0
Hiccoughs (hiccups, singultus), Total [1, 12]: 3
DLT per Cohort ([1]; Level 5.5, 7.5 mg/m2/day daily × 5, n=7, cycle 1): one of seven
DLT per Cohort ([1]; Level 6, 8.9 mg/m2/day daily × 5, n=4, cycle 1): two of four
Day of ANC and platelet nadir ([1]; MTD level, cycle 1, recovered prior to day 22): 10 to 14 days
maximum tolerated dosage (MTD) ([1]; iv over 1 hour daily × 5, every 21 days): 7.5 mg/m^2/day
Patients with dose limiting toxicities ([1]; of 26 patients, 9 dosage levels): 5 patients
recommended phase II dosage ([1]; ×5 q 21 days): 7.5 mg/m^2/day

— PMC2831464 (Clinical cancer research : an official journal of the …, 2010)
